Values after ≈ are worked out from the molar mass of the structure shown. Active and inactive are the calls of the source. The calls are words filed in the database; no cut-off is given here. Non-standard residues stand in square brackets, D forms with d. Residues, ends and D or L forms follow the SMILES beside them. ξ: configuration not given here. *: point of attachment. Hexanoyl(4ξ-Me) = CCC(C)CCC(=O)*; dDab = NCC[C@@H](N)C(=O)O; Dab = NCC[C@H](N)C(=O)O
Legend:
Pseudomonas aeruginosa [1] = test: Antimicrobial activity against Pseudomonas aeruginosa after 24 hrs by spectrophotometry; assay type: functional
Escherichia coli [2] = test: Antimicrobial activity against Escherichia coli assessed as perturbed cell membrane at 2 times MIC measured after 24 hrs by scanning electron microscopy; assay type: functional, organism-based
Method in brief: (§1)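 Bacteria grown to OD600 0.3 in LB on glass slides for 24 h, then washed with 10 mM sodium phosphate pH 7.4. Treated 20 min with peptide in LB at twice the upper limit of its MIC, washed, and fixed in 4% glutaraldehyde 1 h. Dehydrated through graded ethanol, dried at 60 °C, platinum coated, and imaged by SEM at 10 kV.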

Escherichia coli [3] = test: Bactericidal activity against Escherichia coli assessed as reduction in bacterial count at 20 times MIC up to 3 hrs by time-kill assay relative to control; assay type: functional
Method in brief: (§2)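 Time-kill assay. Overnight culture diluted in LB to mid-log phase, 10^5–10^8 CFU/mL; 100 μL added to 10 mL peptide in LB at 1×, 2×, 4× and 20× MIC. Incubated with shaking at 100 rpm, at 28 °C (Ea1501, Psa) or 37 °C (E. coli, P. aeruginosa, S. aureus). Samples at 0, 0.5, 1, 3, 6, 9 and 24 h serially diluted in 0.9% saline and plated; colonies counted after 24 h. Run in duplicate. Bactericidal means ≥2-log10 CFU/mL drop versus the no-antibiotic control.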

Escherichia coli [4] = test: Bactericidal activity against Escherichia coli by time-kill assay; assay type: functional, organism-based; method in brief: as §2
Erwinia amylovora [5] = test: Bactericidal activity against Erwinia amylovora 1501 by time-kill assay; assay type: functional, organism-based; method in brief: as §2
Erwinia amylovora [6] = test: Bactericidal activity against Erwinia amylovora 1501 at 2 to 20 times MIC up to 6 hrs by time-kill assay; assay type: functional, organism-based; method in brief: as §2
Staphylococcus aureus [7] = test: Bactericidal activity against Staphylococcus aureus at 4 to 20 times MIC after 3 hrs by time-kill assay; assay type: functional, organism-based; method in brief: as §2
Staphylococcus aureus [8] = test: Bactericidal activity against Staphylococcus aureus at 1 to 2 times MIC after 6 hrs by time-kill assay; assay type: functional, organism-based; method in brief: as §2
Staphylococcus aureus [9] = test: Antimicrobial activity against Staphylococcus aureus preformed biofilms at 10 to 25 uM after 48 hrs; assay type: functional, organism-based
Erwinia amylovora [10] = test: Antimicrobial activity against streptomycin-resistant Erwinia amylovora after 24 hrs by spectrophotometry; assay type: functional
Method in brief: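 Broth microdilution in Luria broth; overnight culture grown at 28 °C, adjusted to OD600 0.6, mixed 1:1 with a dilution series of peptide prepared in LB containing 0.5% acetic acid. Three replicates per concentration.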

Pseudomonas syringae [11] = test: Bactericidal activity against Pseudomonas syringae pv. actinidiae 16027 at 4 times MIC up to 6 hrs by time-kill assay; assay type: functional, organism-based; method in brief: as §2
Erwinia amylovora [12] = test: Antimicrobial activity against Erwinia amylovora 1501 after 24 hrs by spectrophotometry; assay type: functional; conditions: Erwinia amylovora, 1501, 24 h
Method in brief: (§3)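 Broth microdilution in Luria broth. Overnight culture from a single colony, grown at 28 °C (Ea1501, Psa) or 37 °C (E. coli, S. aureus), adjusted to OD600 0.6. Peptide dissolved in LB with 0.5% acetic acid as a dilution series; 50 μL peptide plus 50 μL culture per well, triplicates.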

Staphylococcus aureus [13] = test: Bactericidal activity against Staphylococcus aureus by time-kill assay; assay type: functional, organism-based; method in brief: as §2
Pseudomonas syringae [14] = test: Bactericidal activity against Pseudomonas syringae pv. actinidiae 16027 by time-kill assay; assay type: functional, organism-based; method in brief: as §2
Erwinia amylovora [15] = test: Bactericidal activity against Erwinia amylovora 1501 at 2 to 20 times MIC after 9 hrs by time-kill assay; assay type: functional, organism-based; method in brief: as §2
Staphylococcus aureus [16] = test: Antimicrobial activity against Staphylococcus aureus after 24 hrs by spectrophotometry; assay type: functional; method in brief: as §3
Staphylococcus aureus [17] = test: Inhibition of Staphylococcus aureus biofilm formation at 10 to 25 uM after 48 hrs; assay type: functional, organism-based
Method in brief: (§4)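 P. aeruginosa or S. aureus biofilms grown 48 h on coverslips in 12-well plates, with peptide added at inoculation at 5, 10, 25, 50 or 100 μM. Coverslips rinsed, dried at 50 °C and stained with BacLight (SYTO 9/propidium iodide) for 25 min in the dark at room temperature. Examined by fluorescence microscopy at 1000×.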

Escherichia coli [18] = test: Bactericidal activity against Escherichia coli assessed as reduction in bacterial count at 2 to 4 times MIC after 24 hrs by time-kill assay relative to control; assay type: functional, organism-based; method in brief: as §2
Pseudomonas aeruginosa [19] = test: Antimicrobial activity against Pseudomonas aeruginosa assessed as perturbed cell membrane at 2 times MIC measured after 24 hrs by scanning electron microscopy; assay type: functional, organism-based; method in brief: as §1
Staphylococcus aureus [20] = test: Bactericidal activity against Staphylococcus aureus at 1 to 2 times MIC after 24 hrs by time-kill assay; assay type: functional, organism-based; method in brief: as §2
Pseudomonas aeruginosa [21] = test: Antimicrobial activity against Pseudomonas aeruginosa assessed as inner membrane permeability at 0.5 to 100 uM measured after 60 min by propidium iodide uptake assay
[22] = tested on: Pseudomonas syringae pv. actinidiae; test: Antimicrobial activity against Pseudomonas syringae pv. actinidiae 16027 preformed biofilms after 48 hrs by crystal violet staining-based microscopy; assay type: functional
Method in brief: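 Psa16027 biofilms formed 48 h without peptide, then washed. 100 μL of peptide (1, 5 or 50 μM) in LB, or LB alone, added and incubated a further 24 h at 28 °C. Crystal violet staining followed, with A560 estimation of biofilm mass and microscopy.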

[23] = Antimicrobial activity against Pseudomonas syringae pv. actinidiae 16027 after 24 hrs by spectrophotometry; assay type: functional; conditions: Pseudomonas syringae, 16027, 24 h; method in brief: as §3
Staphylococcus aureus [24] = test: Antimicrobial activity against Staphylococcus aureus assessed as complete cell lysis at 2 times MIC […]; assay type: functional, organism-based
Escherichia coli [25] = test: Antimicrobial activity against Escherichia coli after 24 hrs by spectrophotometry; assay type: functional; method in brief: as §3
Pseudomonas aeruginosa [26] = test: Bactericidal activity against Pseudomonas aeruginosa by time-kill assay; assay type: functional, organism-based; method in brief: as §2
Pseudomonas aeruginosa [27] = test: Bactericidal activity against Pseudomonas aeruginosa at 20 times MIC after 24 hrs by time-kill assay relative to control; assay type: functional, organism-based; method in brief: as §2
Staphylococcus aureus [28] = test: Bactericidal activity against Staphylococcus aureus at 4 to 20 times MIC after 24 hrs by time-kill assay; assay type: functional, organism-based; method in brief: as §2
Staphylococcus aureus [29] = test: Ratio of gentamycin MIC to compound MIC for Staphylococcus aureus after 24 hrs by spectrophotometry; assay type: functional
[30] = Hemolytic activity in mouse erythrocytes at 100 uM to 1 mM after 1 hr by spectrophotometry; assay type: ADME, cell-based, Erythrocyte; conditions: read-out: Activity
Method in brief: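 100 μL peptide (1 μM–1 mM in Tris buffer) plus 100 μL cells, incubated 1 h at 37 °C, triplicates. After centrifugation, supernatant A540 read. Percent hemolysis calculated relative to buffer (0%) and 0.1% Triton X-100 (100%) controls.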

Pseudomonas syringae [31] = test: Inhibition of Pseudomonas syringae pv. actinidiae 16027 biofilm formation at 5 uM after 48 hrs; assay type: functional
Method in brief: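 Psa16027 overnight culture (OD600 0.3) grown at 28 °C in LB. 50 μL peptide in LB (1–100 μM) plus 50 μL diluted culture, triplicates, incubated 48 h at 28 °C at 50 rpm. Wells stained with 1% crystal violet for 5 min and washed; stain solubilized in 96% ethanol and A560 read as biofilm mass. For imaging, 12-well plates were used and stained biofilms viewed at 400×.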

Escherichia coli [32] = test: Bactericidal activity against Escherichia coli assessed as reduction in bacterial count at 2 to 4 times MIC up to 9 hrs by time-kill assay relative to control; assay type: functional; method in brief: as §2
Pseudomonas aeruginosa [33] = test: Inhibition of Pseudomonas aeruginosa biofilm formation at 10 to 50 uM after 48 hrs; assay type: functional, organism-based; method in brief: as §4
Staphylococcus aureus [34] = test: Antimicrobial activity against Staphylococcus aureus assessed as perturbed cell membrane at 2 times MIC measured after 24 hrs by scanning electron microscopy; assay type: functional, organism-based; method in brief: as §1

CCC(C)CCC(=O)N[C@H](CCN)C(=O)N[C@@H](CCN)C(=O)N[C@@H](CCN)C(=O)N[C@@H](CC(C)C)C(=O)N[C@H](Cc1ccccc1)C(=O)N[C@@H](CCN)C(=O)N[C@@H](CCN)C(=O)N[C@@H](CC(C)C)C(N)=O (stereo partly drawn) ({Hexanoyl(4ξ-Me)}-[dDab][Dab][Dab]L[dF][Dab][Dab]L-NH2)
MIC (Pseudomonas aeruginosa [1]): 1 µM (≈ 1 µg/mL) | Activity (Escherichia coli [2]): Active | Activity (Escherichia coli [3]): >3 deltalog10CFU/ml | Activity (Escherichia coli [4]): Dose-dependent effect | Activity (Erwinia amylovora [5]): Dose-dependent effect | Activity (Erwinia amylovora [6]): Active | Activity (Staphylococcus aureus [7]): Active | Activity (Staphylococcus aureus [8]): Active | Activity (Staphylococcus aureus [9]): Active | MIC (Erwinia amylovora [10]): 5 µM (≈ 5.02 µg/mL) | Activity (Pseudomonas syringae [11]): Active | MIC (Erwinia amylovora [12]): 2.5 µM (≈ 2.51 µg/mL) | Activity (Staphylococcus aureus [13]): Dose-dependent effect | Activity (Pseudomonas syringae [14]): Dose-dependent effect | Activity (Erwinia amylovora [15]): Active | MIC (Staphylococcus aureus [16]): 1 µM (≈ 1 µg/mL) | inhibition (Staphylococcus aureus [17]): Active | Activity (Escherichia coli [18]): inactive | Activity (Pseudomonas aeruginosa [19]): Active | Activity (Staphylococcus aureus [20]): Active | Activity (Pseudomonas aeruginosa [21]): Active | Activity [22]: Active | MIC [23]: 1 µM (≈ 1 µg/mL) | Activity (Staphylococcus aureus [24]): Active | MIC (Escherichia coli [25]): 2.5 µM (≈ 2.51 µg/mL) | Activity (Pseudomonas aeruginosa [26]): Dose-dependent effect | Activity (Pseudomonas aeruginosa [27]): Active | Activity (Staphylococcus aureus [28]): Active | Ratio (Staphylococcus aureus [29]): 2 | hemolysis at 1 h, 100 µM [30]: 1.79% | inhibition (Pseudomonas syringae [31]): Active | Activity (Escherichia coli [32]): >3 deltalog10CFU/ml | inhibition (Pseudomonas aeruginosa [33]): Active | Activity (Staphylococcus aureus [34]): Active

— ChEMBL document CHEMBL3616459, “Antimicrobial peptides with potential for biofilm eradication: synthesis and structure activity relationship studies of battacin peptides” (J Med Chem, 2015)
